Shown are actives, neighbours in structure and some others; about 2.5% of the full set was active somewhere.
PG9 binder – binders of HIV-1 gp120 antibody PG9, primary screen, biochemical, TR-FRET | inhibition, % at 6.7 µM | HIV-1 gp120 / PG9 antibody interaction | TR-FRET gp120-PG9 antibody binding | 360,000 compounds, 0.43% hits | AID 624416, 2012; in the data active means inhibition above about 8.5%
NTR1 agonist – agonists of human NTR1, primary screen, imaging, U2OS cells, beta-arrestin-GFP, high content. 330,000 compounds, 0.17% hits. NTR1-U2OS beta-arrestin-GFP spot imaging, agonist mode. Neurotensin receptor type 1 (Homo sapiens), P30989. activation, % at 20 µM;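 active means activation at or above 40% of the spot to cytoplasm intensity ratio, with at least 20 cells analyzed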
Rev-erbA mod – modulators of Rev-erb alpha DNA binding, primary screen, biochemical, FITC-DNA, fluorescence polarization, uHTS | Nuclear receptor subfamily 1 group D member 1 (Homo sapiens), P20393 | Rev-erbα–FITC-DNA binding, 90 min | activity, % at 10 µM | 370,000 compounds, 0.79% hits | AID 1259318, 2017;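 active means activity above about 14%, limit read from the data; passing the limit was not always enough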
Target sequence (P20393 whole entry, looked up): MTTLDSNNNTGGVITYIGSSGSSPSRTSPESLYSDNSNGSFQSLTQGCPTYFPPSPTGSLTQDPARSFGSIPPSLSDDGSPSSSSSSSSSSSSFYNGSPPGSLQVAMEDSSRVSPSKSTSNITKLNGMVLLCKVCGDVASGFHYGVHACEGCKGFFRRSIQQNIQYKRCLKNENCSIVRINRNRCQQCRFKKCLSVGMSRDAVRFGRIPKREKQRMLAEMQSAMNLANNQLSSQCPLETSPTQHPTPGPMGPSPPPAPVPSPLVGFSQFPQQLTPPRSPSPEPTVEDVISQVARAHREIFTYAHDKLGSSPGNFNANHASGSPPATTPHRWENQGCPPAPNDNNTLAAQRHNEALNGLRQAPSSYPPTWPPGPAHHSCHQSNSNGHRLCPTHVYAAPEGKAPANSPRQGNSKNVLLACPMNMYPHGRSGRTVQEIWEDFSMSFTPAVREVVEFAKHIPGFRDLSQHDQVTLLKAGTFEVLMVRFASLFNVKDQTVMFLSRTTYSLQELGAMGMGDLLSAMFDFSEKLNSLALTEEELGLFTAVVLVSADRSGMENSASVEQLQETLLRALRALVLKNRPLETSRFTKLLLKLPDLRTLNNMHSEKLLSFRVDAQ
MC4R antagonist – MC4R antagonists of cAMP signaling, primary screen, cell-based, TR-FRET, antagonist arm of biased-ligand search | MC4R-expressing cells, MTII-stimulated cAMP, LANCE TR-FRET | inhibition, % at 6.5 µM | Melanocortin receptor 4 (Homo sapiens), P32245 | 360,000 compounds, 0.48% hits;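 active means inhibition above its plate's cutoff, the mean of tested wells on that plate plus 3 SD, cut at about 29% in these data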
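material = U2OS cells stably expressing human melanocortin 4 receptor (MC4R) | also added = Melanotan II challenge | dosing = single nominal compound dose of 6.5 µM | detection = TR-FRET with Eu-cAMP and labeled anti-cAMP, 671 nm | replication = singlicate | timing = compound 30 min, challenge 1 h, detection 1 h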
MC4R barr agon – MC4R agonists recruiting beta-arrestin, primary screen, cell-based, luminescence, agonist arm of biased-ligand search | Melanocortin receptor 4 (Homo sapiens), P32245 | U2OS MC4R beta-arrestin complementation; percent of melanotan II response, DMSO zero | activation, % at 8.9 µM | 360,000 compounds, 0.98% hits | AID 540308, 2011;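 active means activation above a per-plate cutoff, the mean activation of sample wells on that plate plus 3 SD, cut at about 8% in these data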
Rev-erbA confirm – modulators of Rev-erb alpha DNA binding, confirmation, biochemical, FITC-DNA, fluorescence polarization, single point; activation, % at 25 µM; AID 1259319, 2017; shares compounds with Rev-erbA mod; 3,000 compounds, 61% hits; 90 min;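 active means activation at or above a set limit, or at least 3 SD above the negative control mean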
RORg DNA counter – modulation of RORgamma DNA binding, dose response, counter-screen for Rev-erb alpha modulator project, biochemical, fluorescence polarization, FITC-DNA; shares compounds with Rev-erbA mod; purified RORgamma protein-FITC-DNA binding; IC50, µM; 910 compounds, 8% hits; AID 1259320, 2017;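 active means Compounds whose fitted half-maximal concentration for disrupting protein-DNA binding is below 10 micromolar; the record names Rev-erb in its text, so the target is in doubt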
Of the large screens only hits and unclear results are named; the others gave an inactive call (follow-up assays come after a bar, where shown); ! = not active in a repeat.

N#Cc1cc2cc3c(cc2nc1Cl)OCCO3	Rev-erbA mod 26.6 (no result: NTR1 agonist) | Rev-erbA confirm 21.6
Cc1cnc(NC(=O)c2cc3c(C)nn(-c4ccccc4)c3s2)s1	Rev-erbA mod 40.4 | Rev-erbA confirm 35.2 | RORg DNA counter inactive
Cc1ccc(S(=O)(=O)N2CC3(COC(C)(C)OC3)C[C@H]2CON2C(C)(C)CCCC2(C)C)cc1	none (no result: PG9 binder, NTR1 agonist, MC4R antagonist, MC4R barr agon)
Cc1c(C(C)(C)O)[nH]c2cc(C(F)(F)F)ccc12	none
COc1ccnc(N2CCN(c3cccc(C(F)(F)F)c3)CC2)c1C#N	Rev-erbA mod 28.1 | Rev-erbA confirm inactive
CCOC(=O)c1oc2ccccc2c1NC(=O)COc1cccc(OC)c1	Rev-erbA mod 23 | Rev-erbA confirm inactive
O=C(CN1C(=O)c2cccc3cccc1c23)N1CCN(c2cccc(Cl)c2)CC1	Rev-erbA mod 49.4 | Rev-erbA confirm 27.1
Cc1cc(C(=O)O[C@H]2CCC[C@@]3(C(=O)N(Cc4ccccc4)c4ccccc43)[C@H]2NC(=O)CCc2ccccc2)no1	none (no result: PG9 binder, NTR1 agonist, MC4R antagonist, MC4R barr agon)
COc1cccc(CNC(=O)C[C@H]2CC[C@H]3[C@@H](COc4ccc(NC(=O)c5cccs5)cc4C(=O)N3C)O2)c1	Rev-erbA mod 59.7 (no result: PG9 binder, NTR1 agonist, MC4R antagonist, MC4R barr agon) | Rev-erbA confirm 43.0 | RORg DNA counter inactive
Cc1noc(C)c1NC(=O)Nc1ccc2c(c1)C(=O)N([C@@H](C)CO)C[C@@H](C)[C@H](CN(C)S(=O)(=O)c1ccc(F)cc1)OCCCC[C@H](C)O2	none (no result: PG9 binder, NTR1 agonist, MC4R antagonist, MC4R barr agon)
CN(C(=O)[C@@H]1CC=C[C@@H]2CCN(C3CCCCC3)C(=O)[C@@H]21)c1ccccc1	none (no result: PG9 binder, NTR1 agonist, MC4R antagonist, MC4R barr agon)
O=C(NCc1ccccc1Cl)c1ccc2c(=O)n(CCCN3CCCC3=O)c(=S)[nH]c2c1	Rev-erbA mod 29 | Rev-erbA confirm 18
O=[N+]([O-])c1ccc(O)c(-c2cc(C(F)(F)F)nc(-c3ccccc3)n2)c1	Rev-erbA mod 133.2 | Rev-erbA confirm 159.3 | RORg DNA counter 7.96
Cc1cc(-c2cccc([N+](=O)[O-])c2)nc2ccc3ccccc3c12	Rev-erbA mod 37.7 | Rev-erbA confirm 42.4 | RORg DNA counter inactive
O=C(COc1ncnc2c(Cl)cc(Cl)cc12)NCCC1=CCCCC1	Rev-erbA mod 22.2 | Rev-erbA confirm inactive
CC(=O)c1sc(N/N=C/c2cccc([N+](=O)[O-])c2)nc1C	none
O=c1c(=O)n2c(nn1Cc1ccc(F)cc1)sc1ccccc12	Rev-erbA mod 33.2 | Rev-erbA confirm 20.2
COc1ccc(NC(=O)C2CCCN2S(=O)(=O)c2ccc3c(c2)C(C)(C)C(=O)N3C)cc1 (stereo not drawn)	none (no result: NTR1 agonist)
O=C(N[C@@H]1CC[C@H]2SC[C@H](C(=O)O)N2C1=O)OCC1c2ccccc2-c2ccccc21	none (no result: PG9 binder, NTR1 agonist, MC4R antagonist, MC4R barr agon)
CC(C)c1ccc(S(=O)(=O)c2cc3cc(Br)ccc3oc2=O)cc1	Rev-erbA mod 19.4 | Rev-erbA confirm inactive
COc1ccccc1N/C(N)=N/c1nc(CSc2ccc(C)cc2)cc(=O)[nH]1	Rev-erbA mod 31 | Rev-erbA confirm 34 | RORg DNA counter inactive
O=C1OC(c2ccc(O)cc2)(c2ccccc2O)c2ccccc21 (stereo not drawn)	none (no result: NTR1 agonist)
COc1cc(/C=C2\SC(=S)N(CC(=O)O)C2=O)ccc1OC(=O)c1ccco1	none
COc1ccc(-n2c(SCC(=O)NC3CCCCC3)nc3ccsc3c2=O)cc1	Rev-erbA mod 49 | Rev-erbA confirm 33 | RORg DNA counter inactive
CN1OC[C@@H]2CN3C(=Nc4cc(C(F)(F)F)cc(C(F)(F)F)c4)Sc4ccccc4[C@@H]3C[C@@H]21	none (no result: NTR1 agonist, MC4R antagonist, MC4R barr agon)
CCOC(=O)N1CCN(C(=O)C[C@H]2C[C@@]3(C(=O)OC)C(=C[C@H](C(C)(C)C)O[C@@H]3C)N(Cc3ccco3)C2=O)CC1	none (no result: PG9 binder, NTR1 agonist, MC4R antagonist, MC4R barr agon)
Cc1cc(C)c2c(=O)[nH]c(=O)n(Cc3ccccc3)c2n1	Rev-erbA mod 22.8 | Rev-erbA confirm inactive
O=C(O)C1CCN(c2nc(-c3ccccc3)nc3c2oc2ccccc23)CC1	none
CN(C)c1ccc(/C=N\NC(=O)c2cccc(S(=O)(=O)N(C)C)c2)cc1	none (no result: PG9 binder, NTR1 agonist, MC4R antagonist, MC4R barr agon)
CC(C)OC(=O)CSc1nc2cc3c(cc2cc1C#N)OCO3	Rev-erbA mod 49.2 | Rev-erbA confirm inactive
COc1ccc(C2Nc3ccccc3C(=O)N2Cc2cccnc2)cc1COc1c(C)cccc1C (stereo not drawn)	none (no result: PG9 binder, NTR1 agonist, MC4R antagonist, MC4R barr agon)
COc1ccc(-c2nc3ccc(Br)cn3c2Cc2ccccc2C(F)(F)F)cc1OC	Rev-erbA mod 15.8 (no result: NTR1 agonist, MC4R antagonist, MC4R barr agon) | Rev-erbA confirm inactive
Cc1ccc(C(=O)N2CCC[C@@H]2C(=O)N2CCC[C@H]2C(=O)NCc2ccccc2)cc1	none (no result: NTR1 agonist, MC4R antagonist, MC4R barr agon)
Cc1cc(NC(=O)c2ccccc2F)nc2c1c(=O)oc1ccccc12	Rev-erbA mod 32 | Rev-erbA confirm inactive
O=C1CCCC2=C1C1(CCCCC1)N=C(Nc1nc3ccccc3o1)N2	none
O=C(NN1CCOCC1)c1cc(-c2ccc(Br)s2)nc2ccccc12	Rev-erbA mod 32.0 | Rev-erbA confirm inactive
Cn1c(N)c(C(=O)CSc2nn(-c3ccc(F)cc3)c(=S)s2)c(=O)n(C)c1=O	Rev-erbA mod 42 | Rev-erbA confirm 42 | RORg DNA counter inactive
Cc1nn2c(N)c(C#N)cnc2c1-c1ccc(Cl)cc1	Rev-erbA mod 50.6 | Rev-erbA confirm 33.8 | RORg DNA counter inactive
FC(F)(F)c1ccc(Cn2ccc3ccc(-c4ccc5ccn(Cc6ccc(C(F)(F)F)cc6)c5c4)cc32)cc1	none (no result: PG9 binder, NTR1 agonist, MC4R antagonist, MC4R barr agon)
COCCNC(=O)c1ccc2c(=O)n(CCCN3CCCC3=O)c(=S)[nH]c2c1	none
Nc1ccc(C(=O)Nc2ccc(OC(F)(F)C(F)F)c(NC(=O)c3ccc(N)cc3)c2)cc1	none
COc1ccc(C2CC(c3c(Cl)cccc3Cl)n3nc(N)nc3N2)cc1 (stereo not drawn)	none
O=C(Nc1ccc(Cl)cc1)C1C2CCC3C(CCC21)C3(Cl)Cl (stereo not drawn)	none (no result: NTR1 agonist)
FC(F)(F)c1cc(-c2ccco2)nc(-n2nnc3ccccc32)n1	Rev-erbA mod 21 | Rev-erbA confirm inactive
Cc1sc(NC(=O)c2ccccc2)c(C(=O)NC(C)C)c1C	Rev-erbA mod 24 | Rev-erbA confirm inactive
CC(C)=CC(=O)NCC1CCN(C(=O)C(=O)c2cc3ccccc3o2)CC1	none (no result: NTR1 agonist, MC4R antagonist, MC4R barr agon)
O=C1CCC(NC(=O)Cc2ccccc2)C(=O)N1 (stereo not drawn)	none (no result: NTR1 agonist, MC4R antagonist, MC4R barr agon)
CN(c1ccccc1)c1nc(N2CCCC2)nc(-n2ccnc2)n1	none
CC(C)C(C(=O)NCC1CCCO1)N(C(=O)CNS(=O)(=O)c1ccc(F)cc1)C1CCCCC1 (stereo not drawn)	none
COc1cc(C(=O)Nc2nc(-c3ccc(Cl)cc3)c(C)s2)ccc1OCC(=O)Nc1ccc(F)cc1	Rev-erbA mod 122 | Rev-erbA confirm 125 | RORg DNA counter inactive

Screening results deposited in PubChem by several laboratories.
